Data from ChEMBL document CHEMBL4689842, “EUbOPEN Chemogenomics Library wave 1” (2021).

System: U2OS
Experiment: Multiplex assay against U2OS
Assay type: toxicity, cell-based
Conditions: human
Summary of the method: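 Four dyes were applied at seeding to live cells: Hoechst33342, BioTracker Green Microtubule Cytoskeleton Dye, MitoTracker Red and Annexin V Alexa Fluor 680. Imaging after compound addition used a CQ1 microscope at 37°C and 5% CO2. CellPathfinder machine-learning gating then sorted cells into Hoechst high-intensity objects or normal cells, normal cells into healthy, pyknosed or fragmented nuclei, and pyknosed cells into mitotic or apoptotic, with tubulin, mitochondrial-mass and membrane-permeability phenotypes given as per cents of healthy-nucleus cells.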

[1] = 12 h, 1 µM, compound concentration 1 uM, replicate 1
[2] = 12 h, 1 µM, compound concentration 1 uM, replicate 2
[3] = 12 h, 10 µM, compound concentration 10 uM, replicate 1
[4] = 12 h, 10 µM, compound concentration 10 uM, replicate 2
[5] = 24 h, 1 µM, compound concentration 1 uM, replicate 1
[6] = 24 h, 1 µM, compound concentration 1 uM, replicate 2
[7] = 24 h, 10 µM, compound concentration 10 uM, replicate 1
[8] = 24 h, 10 µM, compound concentration 10 uM, replicate 2
[9] = 48 h, 1 µM, compound concentration 1 uM, replicate 1
[10] = 48 h, 1 µM, compound concentration 1 uM, replicate 2
[11] = 48 h, 10 µM, compound concentration 10 uM, replicate 1
[12] = 48 h, 10 µM, compound concentration 10 uM, replicate 2

COC(=O)C1=C(C)NC(C)=C(C(=O)OCCCN2CCC(c3ccccc3)(c3ccccc3)CC2)[C@H]1c1cccc([N+](=O)[O-])c1 [NIGULDIPINE]
Population Apoptotic (%) [1]: 64% | Population Fragmented Nuclei (%) [1]: 18% | Population Healthy Nuclei (%) [1]: 58% | Population Hoechst High Intensity Objects (%) [1]: 11% | Population Membrane Permeable-Phenotype (%) [1]: 53% | Population Mitochondria Different-Phenotype (%) [1]: 96% | Population Mitotic Cells (%) [1]: 36% | Population Normal (%) [1]: 88% | Population Pyknosed Nuclei (%) [1]: 23% | Population Tubulin-Different-Phenotype (%) [1]: 96% | Total Cell Count [1]: 893 | Population Apoptotic (%) [2]: 91% | Population Fragmented Nuclei (%) [2]: 6% | Population Healthy Nuclei (%) [2]: 78% | Population Hoechst High Intensity Objects (%) [2]: 9% | Population Membrane Permeable-Phenotype (%) [2]: 66% | Population Mitochondria Different-Phenotype (%) [2]: 100% | Population Mitotic Cells (%) [2]: 8% | Population Normal (%) [2]: 90% | Population Pyknosed Nuclei (%) [2]: 15% | Population Tubulin-Different-Phenotype (%) [2]: 100% | Total Cell Count [2]: 945 | Population Apoptotic (%) [3]: 73% | Population Fragmented Nuclei (%) [3]: 62% | Population Healthy Nuclei (%) [3]: 4% | Population Hoechst High Intensity Objects (%) [3]: 7% | Population Mitochondria Different-Phenotype (%) [3]: 100% | Population Mitotic Cells (%) [3]: 26% | Population Normal (%) [3]: 92% | Population Pyknosed Nuclei (%) [3]: 33% | Total Cell Count [3]: 122 | Population Apoptotic (%) [4]: 76% | Population Fragmented Nuclei (%) [4]: 67% | Population Healthy Nuclei (%) [4]: 3% | Population Hoechst High Intensity Objects (%) [4]: 12% | Population Membrane Permeable-Phenotype (%) [4]: 100% | Population Mitochondria Different-Phenotype (%) [4]: 50% | Population Mitotic Cells (%) [4]: 23% | Population Normal (%) [4]: 87% | Population Pyknosed Nuclei (%) [4]: 29% | Population Tubulin-Different-Phenotype (%) [4]: 100% | Total Cell Count [4]: 87 | Population Apoptotic (%) [5]: 76% | Population Fragmented Nuclei (%) [5]: 17% | Population Healthy Nuclei (%) [5]: 52% | Population Hoechst High Intensity Objects (%) [5]: 10% | Population Membrane Permeable-Phenotype (%) [5]: 76% | Population Mitochondria Different-Phenotype (%) [5]: 98% | Population Mitotic Cells (%) [5]: 23% | Population Normal (%) [5]: 89% | Population Pyknosed Nuclei (%) [5]: 30% | Total Cell Count [5]: 927 | Population Apoptotic (%) [6]: 77% | Population Fragmented Nuclei (%) [6]: 7% | Population Healthy Nuclei (%) [6]: 65% | Population Hoechst High Intensity Objects (%) [6]: 5% | Population Membrane Permeable-Phenotype (%) [6]: 96% | Population Mitochondria Different-Phenotype (%) [6]: 100% | Population Mitotic Cells (%) [6]: 22% | Population Normal (%) [6]: 94% | Population Pyknosed Nuclei (%) [6]: 27% | Population Tubulin-Different-Phenotype (%) [6]: 100% | Total Cell Count [6]: 948 | Population Apoptotic (%) [7]: 78% | Population Fragmented Nuclei (%) [7]: 69% | Population Healthy Nuclei (%) [7]: 2% | Population Hoechst High Intensity Objects (%) [7]: 14% | Population Membrane Permeable-Phenotype (%) [7]: 100% | Population Mitochondria Different-Phenotype (%) [7]: 100% | Population Mitotic Cells (%) [7]: 21% | Population Normal (%) [7]: 85% | Population Pyknosed Nuclei (%) [7]: 27% | Population Tubulin-Different-Phenotype (%) [7]: 100% | Total Cell Count [7]: 111 | Population Apoptotic (%) [8]: 100% | Population Fragmented Nuclei (%) [8]: 40% | Population Healthy Nuclei (%) [8]: 25% | Population Hoechst High Intensity Objects (%) [8]: 11% | Population Mitotic Cells (%) [8]: 0% | Population Normal (%) [8]: 88% | Population Pyknosed Nuclei (%) [8]: 33% | Total Cell Count [8]: 85 | Population Apoptotic (%) [9]: 78% | Population Fragmented Nuclei (%) [9]: 23% | Population Healthy Nuclei (%) [9]: 39% | Population Hoechst High Intensity Objects (%) [9]: 12% | Population Membrane Permeable-Phenotype (%) [9]: 82% | Population Mitochondria Different-Phenotype (%) [9]: 97% | Population Mitotic Cells (%) [9]: 21% | Population Normal (%) [9]: 87% | Population Pyknosed Nuclei (%) [9]: 36% | Population Tubulin-Different-Phenotype (%) [9]: 97% | Total Cell Count [9]: 922 | Population Apoptotic (%) [10]: 85% | Population Fragmented Nuclei (%) [10]: 15% | Population Healthy Nuclei (%) [10]: 54% | Population Hoechst High Intensity Objects (%) [10]: 5% | Population Membrane Permeable-Phenotype (%) [10]: 92% | Population Mitochondria Different-Phenotype (%) [10]: 100% | Population Mitotic Cells (%) [10]: 14% | Population Normal (%) [10]: 94% | Population Pyknosed Nuclei (%) [10]: 30% | Population Tubulin-Different-Phenotype (%) [10]: 100% | Total Cell Count [10]: 932 | Population Apoptotic (%) [11]: 81% | Population Fragmented Nuclei (%) [11]: 69% | Population Healthy Nuclei (%) [11]: 2% | Population Hoechst High Intensity Objects (%) [11]: 10% | Population Membrane Permeable-Phenotype (%) [11]: 100% | Population Mitochondria Different-Phenotype (%) [11]: 100% | Population Mitotic Cells (%) [11]: 18% | Population Normal (%) [11]: 89% | Population Pyknosed Nuclei (%) [11]: 28% | Population Tubulin-Different-Phenotype (%) [11]: 100% | Total Cell Count [11]: 116 | Population Apoptotic (%) [12]: 100% | Population Fragmented Nuclei (%) [12]: 17% | Population Healthy Nuclei (%) [12]: 28% | Population Hoechst High Intensity Objects (%) [12]: 18% | Population Mitochondria Different-Phenotype (%) [12]: 93% | Population Mitotic Cells (%) [12]: 0% | Population Normal (%) [12]: 81% | Population Pyknosed Nuclei (%) [12]: 53% | Total Cell Count [12]: 97
